Test results published in paper PMC7992179 (ACS Omega, 2021).

Columns and labels:
PTZ-induced convulsions = PTZ-induced convulsions in mice; type: in vivo; details: for average duration of seizure / latency time / seizure score / mortality: 5 mg/kg i.p., PTZ 70 mg/kg i.p., n = 10; for average duration of seizure / latency time / seizure score: mean ± SEM; for enhancement of latency time of PTZ-induced seizures compared with the standard LTG drug: 5 mg/kg, vs LTG
Method in brief: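 Overnight-fasted albino mice (n = 10 per group) received test compound at 5 mg/kg i.p., suspended in carboxymethylcellulose and sonicated. Controls were vehicle, PTZ alone and lamotrigine (dose-finding at 1–5 mg/kg). Clonic seizures were induced with PTZ 70 mg/kg i.p. Recorded: latency, convulsion duration, number of convulsions, protection, and a 0–6 seizure score (6 = death). Mean ± SEM; one-way ANOVA with Dunnett's test versus the PTZ group.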

[1] = test system: motor coordination on rotating rod; experiment: Neurotoxicity / minimal motor impairment, rotating rod; type: in vivo; details: rod observed 5 min, mean ± SEM, 10 mice
Method in brief: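 White albino mice of either sex, 8–10 weeks, 25–35 g, were trained on a rotating rod (2.5 cm diameter, 25 cm high). After i.p. dosing (10, 30 or 50 mg/kg), motor coordination was scored over 5 min at 30 min and 4 h. Neurotoxicity meant failure to stay on the rod for 1 min. 10 mice per group; mean ± SEM.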

MCF-7 cell line = experiment: MTT cytotoxicity assay in MCF-7 cells; type: cell-based, human; details: 48 h, MTT; for % inhibition/stimulation: conc. 30 μM
Method in brief: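 MCF-7 cells grown in Eagle's MEM with 10% FBS, 1% penicillin/streptomycin, 0.1 mM non-essential amino acids, 10 μg/mL insulin and 1 mM sodium pyruvate at 37 °C, 5% CO2. Trypsin/EDTA-harvested cells were seeded at 6 × 10^4 cells/mL and incubated overnight. Test compound (1–30 μM, or a fixed 30 μM screen against doxorubicin) was applied for 48 h. MTT 0.5 mg/mL for 4 h, DMSO, A570; % inhibition and IC50.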

| Substance | average duration of seizure (PTZ-induced convulsions) | latency time (PTZ-induced convulsions) | seizure score (PTZ-induced convulsions) | mortality (PTZ-induced convulsions) | enhancement of latency time of PTZ-induced seizures compared with the standard LTG drug (PTZ-induced convulsions) | protection against PTZ-induced convulsions (PTZ-induced convulsions; dose of 5 mg/kg) | time on Rod ([1]; dose 10 mg/kg i.p.) | time on Rod ([1]; dose 30 mg/kg i.p.) | time on Rod ([1]; dose 50 mg/kg i.p.) | IC50 ± SD (MCF-7 cell line; MCF-7, 1–30 μM) | % inhibition/stimulation (MCF-7 cell line) | IC50 (MCF-7 cell line; read-out: IC50 ± SD, MCF-7, 1–30 μM) |
| --- | --- | --- | --- | --- | --- | --- | --- | --- | --- | --- | --- | --- |
| 2,2′-{[6-(2,3-Dichlorophenyl)-1,2,4-triazine-3,5-diyl]bis[azanylylidene(E)methanylylidene]}diphenol Copper Acetate Coordinate Complex [5b] | 97.5 ± 28.3 s | 250.0 ± 88.3 s | 11.0 ± 2.4 counts | 1 counts | 18% | 90% | 116.7 ± 94.3 s | 100.0 ± 86.3 s | 75.83 ± 54.3 s | inactive | 0.00% |  |
| 2,2′-{[6-(2,3-Dichlorophenyl)-1,2,4-triazine-3,5-diyl]bis[azanylylidene(E)methanylylidene]}diphenol Silver Nitrate Coordinate Complex [6b] | 95 ± 10.5 s | 330.0 ± 67.8 s | 12.0 ± 1.8 counts | 0.0 counts | 56% |  | 153.3 ± 92.7 s | 146.3 ± 90.9 s | 130.0 ± 91.7 s |  | 101.2% | 11.9 ± 0.27 µM |
| (1E,2Z)-N-[6-(2,3-Dichlorophenyl)-5-{(E)-[(2E)-3-phenylprop-2-en-1-ylidene]amino}-1,2,4-triazin-3-yl]prop-2-en-1-imine Copper Acetate Coordinate Complex [5a] | 81.5 ± 2.1 s | 170.0 ± 45.2 s | 11.0 ± 1.9 counts | 0.0 counts |  |  | 76.7 ± 19.7 s | 55.9 ± 12.9 s | 40.9 ± 10.7 s | inactive | 0.00% |  |
